Measured values published in ChEMBL document CHEMBL1142230, “Small-molecule activators of RNase L with broad-spectrum antiviral activity” (Proc Natl Acad Sci U S A, 2007).
One block for each compound: values may come before it. Calls of active or inactive are those of the source. No cut-off for these calls is given here.

What was measured:
[1] = target: T1, 2-5A-dependent ribonuclease (Homo sapiens, UniProt Q05823); experiment: Activation of human recombinant Rnase L assessed as cleavage of FRET RNA probe
T1 sequence (Q05823 whole entry): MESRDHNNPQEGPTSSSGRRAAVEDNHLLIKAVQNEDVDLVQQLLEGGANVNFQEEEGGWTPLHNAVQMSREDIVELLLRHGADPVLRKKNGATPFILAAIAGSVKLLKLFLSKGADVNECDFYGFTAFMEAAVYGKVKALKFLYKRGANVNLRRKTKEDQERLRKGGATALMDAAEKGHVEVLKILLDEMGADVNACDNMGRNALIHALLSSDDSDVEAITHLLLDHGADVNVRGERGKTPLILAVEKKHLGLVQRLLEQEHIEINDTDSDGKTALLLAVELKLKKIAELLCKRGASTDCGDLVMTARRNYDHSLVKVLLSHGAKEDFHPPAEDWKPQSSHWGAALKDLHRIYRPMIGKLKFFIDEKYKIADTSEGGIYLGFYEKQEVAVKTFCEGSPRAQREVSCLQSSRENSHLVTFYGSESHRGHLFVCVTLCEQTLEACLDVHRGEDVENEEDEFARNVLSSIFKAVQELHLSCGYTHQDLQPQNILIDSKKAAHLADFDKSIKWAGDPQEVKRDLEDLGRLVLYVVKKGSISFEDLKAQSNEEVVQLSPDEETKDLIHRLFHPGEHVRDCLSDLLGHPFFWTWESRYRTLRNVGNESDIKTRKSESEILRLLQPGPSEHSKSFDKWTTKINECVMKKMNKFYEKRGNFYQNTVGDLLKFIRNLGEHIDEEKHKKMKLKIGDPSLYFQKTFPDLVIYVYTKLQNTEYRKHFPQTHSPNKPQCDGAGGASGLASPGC
How it was run: (§1)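 Baculovirus-expressed, FPLC-purified recombinant human RNase L (25 nM) with 100 nM 36-nt 6-FAM/BHQ-1 FRET RNA probe (Km 75 nM) in cleavage buffer: 25 mM Tris·HCl pH 7.4, 100 mM KCl, 10 mM MgCl2, 50 μM ATP, 7 mM 2-mercaptoethanol. 22°C up to 2 h; fluorescence ex 485/em 535 nm. Compounds delivered from DMSO stocks; rescreened without RNase L to remove false positives.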

[2] = target: T2, 2-5A-dependent ribonuclease (Homo sapiens) (UniProt Q05823); experiment: Activation of human recombinant RNase L assessed as cleavage of p32-labelled RNA molecule at 25 uM after 30 mins
T2 sequence (whole entry): T1 sequence (Q05823 whole entry)

[3] = tested on: Encephalomyocarditis virus; experiment: Antiviral activity against encephalomyocarditis virus in wild type mouse fibroblasts assessed as reduction in viral growth; type: functional
How it was run: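 SV40 T antigen-transformed wild-type mouse embryonic fibroblasts were grown in RPMI 1640 with 10% FBS and seeded at 2.5 × 10⁵ cells/well. After 1 h, cells were infected with EMCV strain K (MOI 0.5) in serum-free medium for 1 h, washed with PBS, then fed complete medium containing varied compound amounts. At 12 h, titres were measured by plaque assay on L929 cells, in triplicate.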

XMRV = experiment: Antiviral activity against human retrovirus XMRV in human DU145 cells assessed as suppression of infection; type: functional, cell-based; details: Xenotropic MuLV-related virus; DU-145
How it was run: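 DU145 cells infected with XMRV for 3 h in FBS-free RPMI 1640 containing 8 μg/ml polybrene, then washed. Treated in triplicate with compound in fresh complete RPMI for 2 d. Reverse transcriptase activity measured in supernatants.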

Human respirovirus 3 [4] = experiment: Antiviral activity against human parainfluenza virus3 in HeLaM cells expressing RNaseL R667A mutant […]; type: functional
How it was run: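 HeLa M cells expressing R667A RNase L cDNA were grown in DMEM with 10% FBS. They were infected with HPIV3/GFP (MOI 1.0) in serum-free medium for 90 min, washed with PBS, then given complete medium with varied compound amounts. At 24 h, virus was harvested by two freeze–thaw cycles and titred by plaque assay on CV1 cells, in triplicate.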

Respirovirus muris = experiment: Antiviral activity against sendai virus in HeLaS cell assessed as suppression of infection; type: functional, organism-based
How it was run: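 HeLa S cells infected with Sendai virus (Cantell), 20 HA units/ml, in serum-free medium for 90 min. Cells washed and given complete medium with compound doses. Supernatant collected at 24 h; viral genomic RNA quantified by real-time RT-PCR; triplicate.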

[5] = target: T2, 2-5A-dependent ribonuclease (Homo sapiens); experiment: Induction of dimerization of human RNaseL at 3 to 12 uM assessed by Western blotting
How it was run: (§2)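 RNase L incubated with 2-5A or activator, with or without the cross-linker dimethyl suberimidate. Oligomeric state (monomer vs dimer) read by SDS/PAGE and Western blot probed with anti-RNase L monoclonal antibody.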

[6] = target: T2, 2-5A-dependent ribonuclease (Homo sapiens); experiment: Activation of human recombinant RNaseL at 40 uM assessed as cleavage of FRET RNA probe; how it was run: as §1
[7] = target: T1, 2-5A-dependent ribonuclease; experiment: Displacement of 5'-phosphorylated, 2',5'-oligoadenylate from human recombinant RNase L assessed as decrease in resonance by surface plasma resonance
How it was run: (§3)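 Biotinylated 2-5A immobilized on streptavidin biosensor chips; 10 nM RNase L with varying activator concentrations passed over the chip. Response units recorded over time, and maximum response at equilibrium (Rmax) fitted against concentration by global fit.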

Human respirovirus 3 [8] = experiment: Antiviral activity against human parainfluenza virus3 in HeLaS cells expressing wild type RNaseL after 24 hrs by GFP reporter assay; type: functional
How it was run: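 HeLa S cells, with endogenous wild-type RNase L, were infected with HPIV3/GFP at MOI 1.0. After 90 min, medium was removed and cells were washed twice with PBS. Cells were then incubated in complete medium without compound or with 10, 50 or 100 μM compound. GFP fluorescence was imaged by fluorescence microscopy at 24 h post-infection.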

HeLaS = experiment: Cytotoxicity against of human HeLaS cells assessed as reduction of cell viability upto 50 uM; type: functional, cell-based
How it was run: (§4)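 SV40-transformed mouse embryonic fibroblasts or HeLa S cells (10^4/well) treated with compound up to 50 μM for 24 h. MTS reagent added for 3 h at 37°C; absorbance read at 490 nm. Triplicate, with SDs.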

[9] = Cytotoxicity against mouse fibroblast assessed as reduction of cell viability upto 50 uM; type: cell-based; how it was run: as §4
Human respirovirus 3 [10] = experiment: Antiviral activity against human parainfluenza virus3 in HeLaM cells expressing wild type RNaseL by plaque assay
[11] = target: T2, 2-5A-dependent ribonuclease (Homo sapiens); experiment: Activation of human recombinant RNase L assessed as cleavage of FRET RNA probe at 15 mins; how it was run: as §1
[12] = target: T2, 2-5A-dependent ribonuclease (Homo sapiens); experiment: Induction of dimerization of human RNaseL at 0.06 to 0.25 uM assessed by Western blotting; how it was run: as §2
[13] = target: T1, 2-5A-dependent ribonuclease; experiment: Binding affinity to human recombinant RNase L; how it was run: as §3

EC50 [1]: 79 µM
Structure (SMILES): CC(=O)c1ccc(NC(=S)NC(NC(=O)Cc2ccccc2)C(Cl)(Cl)Cl)cc1 (stereo not drawn)

Structure (SMILES): O=c1[nH]c(-c2cccc(O)c2)nc2sc3c(c12)CCCC3
Activity [2]: Active
Activity [3]: 7
Activity (XMRV): Active
Activity (Human respirovirus 3 [4]): <2
Activity (Respirovirus muris): Active
Activity [5]: Active
Activity [6]: Active
Kd [7]: 12 µM
EC50 [1]: 22 µM
Activity (Human respirovirus 3 [8]): 5
Activity (HeLaS): inactive
Activity [9]: Not Active
Activity (Human respirovirus 3 [10]): Active

Activity [2]: Active
Activity [11]: Active
Activity [12]: Active
Structure (SMILES): Nc1ncnc2c1ncn2[C@@H]1O[C@H](COP(=O)(O)O[C@@H]2[C@H](O)[C@@H](COP(=O)(O)O[C@@H]3[C@H](O)[C@@H](COP(=O)(O)OP(=O)(O)OP(=O)(O)O)O[C@H]3n3cnc4c(N)ncnc43)O[C@H]2n2cnc3c(N)ncnc32)[C@@H](O)[C@H]1O

EC50 [1]: 48 µM
Structure (SMILES): COc1ccc(Cl)cc1NC(=O)c1cc2c(C)nn(-c3ccccc3)c2s1

Kd [13]: 0.04 nM
Kd [7]: 0.00022 µM
EC50 [1]: 0.0005 µM
Structure (SMILES): Nc1ncnc2c1ncn2[C@@H]1O[C@H](CO[P@](=O)(O)O[C@@H]2[C@H](O)[C@@H](CO[P@](=O)(O)O[C@@H]3[C@H](O)[C@@H](CO[P@](=O)(O)O[P@@](=O)(O)OP(=O)(O)O)O[C@H]3n3cnc4c(N)ncnc43)O[C@H]2n2cnc3c(N)ncnc32)[C@@H](O)[C@H]1O

EC50 [1]: 26 µM
Structure (SMILES): O=c1[nH]c(-c2ccc(O)cc2)nc2sc3c(c12)CCCC3

EC50 [1]: 50 µM
Structure (SMILES): Cc1c(Cl)cccc1NC1=NC(=O)/C(=C/c2ccc([N+](=O)[O-])cc2)S1

EC50 [1]: 90 µM
Structure (SMILES): CCCCOC(=O)c1ccc(NC(=S)NC(NC(=O)CC)C(Cl)(Cl)Cl)cc1 (stereo not drawn)

Structure (SMILES): CCOC(=O)C1=C(Nc2ccccc2)S/C(=C\c2cccc(O)c2)C1=O
Activity [2]: Active
Activity [3]: 7
Activity (Respirovirus muris): Active
Activity [5]: Active
Activity [6]: Active
Kd [7]: 18 µM
EC50 [1]: 26 µM
Activity [12]: Active
Activity (HeLaS): inactive
Activity [9]: Not Active

EC50 [1]: 49 µM
Structure (SMILES): CCOC(=O)C1=C(Nc2ccc(Cl)cc2)S/C(=C\c2cccc(O)c2)C1=O

EC50 [1]: 22 µM
Structure (SMILES): O=c1[nH]c(-c2cccc([N+](=O)[O-])c2)nc2sc3c(c12)CCCC3

EC50 [1]: 99 µM
Structure (SMILES): CCCCOC(=O)c1ccc(NC(=S)NC(NC(C)=O)C(Cl)(Cl)Cl)cc1 (stereo not drawn)

EC50 [1]: 49 µM
Structure (SMILES): Cc1ccc(NC2=NC(=O)/C(=C/c3cccc(O)c3)S2)c(Cl)c1
